Test results reported in ChEMBL document CHEMBL3124880, “4-(3-Chloro-5-(trifluoromethyl)pyridin-2-yl)-N-(4-methoxypyridin-2-yl)piperazine-1-carbothioamide (ML267), a potent inhibitor of bacterial phosphopantetheinyl transferase that attenuates secondary metabolism and thwarts bacterial growth” (J Med Chem, 2014).
Calls of active or inactive are those of the source. The calls are words filed in the database; no cut-off is given here.

Assays:
[1] = Inhibition of AcpS-PPTase (unknown origin)
How it was run: (§1)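 AcpS-PPTase at 100 nM final in 50 mM HEPES-Na pH 7.6, 10 mM MgCl2, 0.01% Nonidet P-40, 0.01% BSA; compound preincubated 15 min at room temperature, then rhodamine-CoA (5 μM final) and BHQ-2-YbbR (12.5 μM final) added. Fluorescence read (525 ex/598 em) at start and after 60 min; difference gives rate.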

[2] = Inhibition of Bacillus subtilis Sfp-PPTase using rhodamine-CoA/BHQ-2-YbbR as substrate preincubated for 15 mins followed by substrate addition by HTS assay
[3] = target: T1, L-aminoadipate-semialdehyde dehydrogenase-phosphopantetheinyl transferase (Homo sapiens) (UniProt Q9NRN7); experiment: Inhibition of human PPTase up to 125 uM by gel-based fluorescence assay
T1 sequence (whole entry): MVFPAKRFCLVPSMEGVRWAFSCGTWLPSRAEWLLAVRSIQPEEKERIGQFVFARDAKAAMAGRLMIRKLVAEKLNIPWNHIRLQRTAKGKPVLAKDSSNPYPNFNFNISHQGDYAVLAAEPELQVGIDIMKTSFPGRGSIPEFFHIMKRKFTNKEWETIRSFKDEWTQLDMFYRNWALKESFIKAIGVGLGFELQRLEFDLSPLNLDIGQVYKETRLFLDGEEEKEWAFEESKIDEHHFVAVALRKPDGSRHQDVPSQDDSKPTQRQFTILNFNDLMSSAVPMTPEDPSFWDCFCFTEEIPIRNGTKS

Bacillus subtilis [4] = experiment: Antibacterial activity against Bacillus subtilis HM489 assessed as cellular ATP content after 5 hrs by BacTiter-Glo assay; format: functional, organism-based; details: HM489, 5 h
HepG2 = experiment: Cytotoxicity against human HepG2 cells assessed as cellular ATP content after 48 hrs by CellTiter-Glo assay; format: cell-based; details: HepG2, 48 h
How it was run: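 HepG2 cells exposed to compound; viability read as cellular ATP by luciferase-coupled CellTiter-Glo.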

[5] = Inhibition of Bacillus subtilis AcpS-PPTase using rhodamine-CoA/BHQ-2-YbbR as substrate preincubated for 15 mins followed by substrate addition by HTS assay; how it was run: as §1
Bacillus subtilis [6] = experiment: Reversible inhibition of Bacillus subtilis Sfp-PPTase using rhodamine-CoA/FITC-YbbR as substrate assessed as residual enzyme activity at IC90 preincubated for 30 mins followed by 100 fold dilution and addition of substrate by fluorescence assay
[7] = Non-competitive inhibition of Bacillus subtilis Sfp-PPTase using CoA/ActACP as substrate preincubated for 10 mins followed by substrate addition measured after 30 mins by HPLC analysis
Bacillus subtilis [8] = experiment: Inhibition of Bacillus subtilis Sfp-PPTase using CoA/apo-ACP as substrate preincubated for 10 mins followed by substrate addition measured after 30 mins by PAGE analysis
How it was run: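 Compound in DMSO added to Sfp at 26.6 nM (in a 1.33× enzyme solution) in HEPES-Na pH 7.6 with MgCl2, NP-40 and BSA, and held 10 min. Reaction started with rhodamine-CoA and apo-actinorhodin-ACP, each 50 μM in a 4× substrate solution. After 30 min at room temperature, quenched with urea/EDTA and resolved by native 20% PAGE.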

Bacillus subtilis [9] = experiment: Inhibition of Bacillus subtilis Sfp-PPTase
How it was run: (§2)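 qHTS fluorescence assay in 50 mM HEPES-Na pH 7.6, 10 mM MgCl2, 0.01% NP-40, 0.01% BSA. Final enzyme 15 nM Sfp or 100 nM AcpS. Enzyme preincubated with compound 15 min at room temperature, then rhodamine-CoA 5 μM and BHQ-2-YbbR 12.5 μM (final) added. Fluorescence (525 ex/598 em) read at start and after 30 min (Sfp) or 60 min (AcpS); the difference gives the rate. Eight concentrations from 3.6 nM to 114 μM, run in triplicate.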

Bacillus subtilis [10] = experiment: Inhibition of Bacillus subtilis AcpS-PPTase; how it was run: as §2
Staphylococcus aureus = experiment: Antibacterial activity against Staphylococcus aureus BK2395 in Swiss Webster mouse septicemia model assessed as increase in survival at 50 mg/kg, ip administered 4 to 48 hrs measured 3 times daily for 14 days; format: functional, organism-based; set-up: dose 50 mg/kg
Bacillus subtilis [11] = experiment: Antibacterial activity against Bacillus subtilis 168 assessed as growth inhibition after 16 to 20 hrs by resazurin dye-based assay; format: functional; details: subsp. subtilis str. 168
How it was run: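 Broth microdilution. Test article from 1 μL DMSO in 50 μL cation-adjusted Mueller Hinton II (bacteria) or RPMI 1640 (fungi), plus ~1×10^3 cfu inoculum in the same medium. Incubated 16–20 h at 30–37 °C (48 h for fungi). MIC scored visually as the first well without growth; resazurin added for imaging.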

Bacillus subtilis [12] = experiment: Antibacterial activity against Bacillus subtilis 168 assessed as disruption of cell membrane integrity at 10 times MIC after 15 mins by Syto9/propidium iodide staining-based BacLight LIVE/DEAD microscopic analysis; format: functional, organism-based; details: subsp. subtilis str. 168
Liver microsome = experiment: Drug metabolism in human liver microsomes assessed as GSH adduct formation at 50 uM after 60 mins by LC-MS/MS analysis in presence of NADPH; format: ADME; details: 1 h

Compound | IC50 [2] [µM] | also measured
CSC(Cc1ccc(Cl)cc1)C(=O)Nc1ccc(Cl)cc1C(=O)O (configuration not stated) |  | IC50 [1]: 1.4 µM
Cc1cc(C)nc(NC(=S)N2CCNCC2)c1 | 14.5 | 
Nc1ncnc2c1ncn2[C@@H]1O[C@H](COP(=O)(O)O)[C@@H](OP(=O)(O)O)[C@H]1O |  | inhibition [3]: Active
Cc1ccnc(N(C)C(=S)N2CCN(c3cccc(C(F)(F)F)c3)CC2)c1 | ≥ 114 | 
COC(=O)c1ccnc(NC(=S)N2CCN(c3cccc(C(F)(F)F)c3)CC2)c1 | 11.5 | 
Cc1ccnc(NC(=S)Nc2cccc(C(F)(F)F)c2)c1 | 22.9 | 
Cc1cc(C)nc(NC(=S)N2CCN(c3cc(Cl)cc(Cl)c3)CC2)c1 | 0.85 | 
Cc1ccnc(NC(=S)N2CCN(c3ccccc3C(F)(F)F)CC2)c1 | 0.61 | IC50 (Bacillus subtilis [4]): 9.4 µM; IC50 (HepG2): ≥ 114 µM; IC50 [5]: 10.2 µM
Cc1ccnc(NC(=S)N2CCN(c3cccc(C(F)(F)F)c3)CC2)c1 | 0.78 | IC50 (Bacillus subtilis [4]): 9.8 µM; IC50 (HepG2): 14 µM; inhibition (Bacillus subtilis [6]): Active; IC50 [7]: 0.3 µM; inhibition (Bacillus subtilis [8]): Dose-dependent effect; inhibition (Bacillus subtilis [9]): Active; IC50 [5]: 4.6 µM; inhibition (Bacillus subtilis [10]): Active
Cc1cc(C)nc(NC(=S)N2CCN(c3cccc(C#N)c3)CC2)c1 | 1.6 | 
Cc1cc(C)nc(NC(=S)N2CCN(c3nnc(C(F)(F)F)s3)CC2)c1 | 1.6 | 
Cc1ccnc(C(=S)N2CCN(c3cccc(C(F)(F)F)c3)CC2)c1 | ≥ 114 | 
Cc1cc(C)nc(NC(=S)N2CCN(Cc3cccc(C(F)(F)F)c3)CC2)c1 | 11.5 | 
COc1cccc(NC(=S)N2CCN(c3cccc(C(F)(F)F)c3)CC2)n1 | 1.5 | 
C/N=c1\nc(-c2ccccc2)n(-c2ccccc2)s1 |  | inhibition [3]: Active
Cc1ccnc(NC(=S)N2CCC(Nc3cccc(C(F)(F)F)c3)CC2)c1 | 0.81 | IC50 (Bacillus subtilis [4]): 13.2 µM; IC50 (HepG2): ≥ 114 µM; IC50 [5]: 12.9 µM
Cc1ccnc(NC(=S)NC2CN(c3cccc(C(F)(F)F)c3)C2)c1 | ≥ 114 | 
FC(F)(F)c1cccc(N2CCN(C(=S)Nc3cc(C(F)(F)F)ccn3)CC2)c1 | ≥ 114 | 
Cc1ccnc(NC(=S)N2CCN(C)CC2)c1 | 6.5 | 
Cc1cc(C)nc(Nc2nnc(N3CCN(c4cccc(C(F)(F)F)c4)CC3)s2)c1 | ≥ 114 | 

Compound | IC50 [2] [µM] | also measured
CN[C@H](CC(C)C)C(=O)N[C@H]1C(=O)N[C@@H](CC(N)=O)C(=O)N[C@H]2C(=O)N[C@H]3C(=O)N[C@H](C(=O)N[C@H](C(=O)O)c4cc(O)cc(O)c4-c4cc3ccc4O)[C@H](O)c3ccc(c(Cl)c3)Oc3cc2cc(c3O[C@@H]2O[C@H](CO)[C@@H](O)[C@H](O)[C@H]2O[C@H]2C[C@](C)(N)[C@H](O)[C@H](C)O2)Oc2ccc(cc2Cl)[C@H]1O |  | Activity (Staphylococcus aureus): Active
Cc1ccnc(CC(=S)N2CCN(c3cccc(C(F)(F)F)c3)CC2)c1 | 5.76 | 
Cetyltrimethylammonium bromide |  | growth inhibition (GI) (Bacillus subtilis [11]): Active; Activity (Bacillus subtilis [12]): Active
Cc1cc(C)nc(NC(=S)N2CCN(c3cc(Cl)c(Cl)c(Cl)c3)CC2)c1 | 0.29 | 
Cc1cc(C)nc(NC(=S)N2CCN(S(=O)(=O)c3cccc(C(F)(F)F)c3)CC2)c1 | 0.81 | 
Cc1ccnc(NC(=S)NCCNc2cccc(C(F)(F)F)c2)c1 | ≥ 114 | 
Cc1cc(C)nc(NC(=S)N2CCN(c3ccc(Cl)cc3C(F)(F)F)CC2)c1 | 0.58 | IC50 (Bacillus subtilis [4]): 18.6 µM; IC50 (HepG2): ≥ 114 µM; IC50 [5]: 10.2 µM; Drug metabolism (Liver microsome): Not Active
Cc1ccnc(NC(=S)N2CC3CN(c4cccc(C(F)(F)F)c4)CC3C2)c1 (configuration not stated) | 0.73 | 
Cc1cc(C)nc(NC(=S)N2CCN(c3cccc(C(F)(F)F)c3)CC2)c1 | 0.51 | 
O=C(N[C@H](CO)[C@H](O)c1ccc([N+](=O)[O-])cc1)C(Cl)Cl |  | growth inhibition (GI) (Bacillus subtilis [11]): Active; Activity (Bacillus subtilis [12]): inactive
Cc1ccnc(NC(=O)N2CCN(c3cccc(C(F)(F)F)c3)CC2)c1 | ≥ 114 | IC50 (Bacillus subtilis [4]): ≥ 114 µM; IC50 (HepG2): 7 µM; IC50 [5]: ≥ 114 µM
Cc1cc(C)nc(NC(=S)N2CCN(c3ccc(Cl)c(Cl)c3Cl)CC2)c1 | 0.73 | 
FC(F)(F)c1cccc(N2CCN(C(=S)Nc3ccncc3)CC2)c1 | ≥ 114 | 
Cc1ccnc(NC(=S)N2CCN(c3ccc(C(F)(F)F)cc3)CC2)c1 | 1 | 
Cc1cc(C)nc(NC(=S)N2CCN(c3cc(C#N)cc(C#N)c3)CC2)c1 | 0.65 | 
Cc1cc(C)nc(NC(=S)N2CCN(c3ccc(Cl)cc3Cl)CC2)c1 | 1 | 
Cc1cccc(NC(=S)N2CCN(c3cccc(C(F)(F)F)c3)CC2)c1 | ≥ 114 | 
Cc1cc(C)nc(NC(=S)N2CCN(c3ccc(Cl)c(Cl)c3)CC2)c1 | 0.91 | 
Cc1ccnc(NC(=S)N2CCCN(c3cccc(C(F)(F)F)c3)CC2)c1 | 1.6 | 
COc1cc(OC)cc(N2CCN(C(=S)Nc3cc(C)cc(C)n3)CC2)c1 | 2 | 

Compound | IC50 [2] [µM] | also measured
FC(F)(F)c1cccc(N2CCN(C(=S)Nc3ccc4ccccc4n3)CC2)c1 | 1.5 | 
Cc1cc(C)nc(NC(=S)N2CCN(c3ccc(C(F)(F)F)cn3)CC2)c1 |  | IC50 (Bacillus subtilis [4]): 13.2 µM; IC50 (HepG2): 15.8 µM; IC50 [5]: 16.2 µM
Cc1cc(C)nc(NC(=C(C#N)C#N)N2CCN(c3cccc(C(F)(F)F)c3)CC2)c1 | ≥ 114 | 
Cc1ccnc(NC(=N)N2CCN(c3cccc(C(F)(F)F)c3)CC2)c1 | ≥ 114 | 
Cc1ccnc(NC(=S)NCCN(C)c2cccc(C(F)(F)F)c2)c1 | ≥ 114 | 
COc1ccnc(NC(=S)N2CCN(c3cccc(C(F)(F)F)c3)CC2)c1 | 1.2 | 
Cc1cc(C)nc(N/C(=N/C#N)N2CCN(c3cccc(C(F)(F)F)c3)CC2)c1 | ≥ 114 | 
FC(F)(F)c1cccc(N2CCN(C(=S)Nc3ccccn3)CC2)c1 | 0.91 | 
Cc1cc(C)nc(NC(=S)N2CCN(c3cccc(Cl)c3Cl)CC2)c1 | 1.6 | 
Cc1cc(C)cc(N2CCN(C(=S)Nc3cc(C)cc(C)n3)CC2)c1 | 1.6 | 
Cc1cc(C)nc(NC(=S)N2CCN(c3cccc(S(C)(=O)=O)c3)CC2)c1 | 2.9 | 
Cc1ccnc(NC(=S)N2CCN(c3cccc(N(C)C)c3)CC2)c1 | 5.8 | 
FC(F)(F)c1cccc(N2CCN(C(=S)Nc3ccc4cccnc4n3)CC2)c1 | 1 | 
Cc1ccnc(NC(=S)N2CCN(c3cccc(C(F)(F)F)c3)C[C@@H]2C)c1 | 11.5 | 
Cc1cc(C)nc(NC(=S)N2CCN(c3cc(C(F)(F)F)cc(C(F)(F)F)c3)CC2)c1 | 0.51 | 
Cc1cc(C)nc(NC(=S)N2CCN(c3cc(F)cc(F)c3)CC2)c1 | 1.3 | 
Cc1ccnc(NC(=S)N2CCN(c3cccc(C(F)(F)F)c3)C2)c1 | 0.81 | 
Cc1ccnc(NC(=S)NC2CCN(c3cccc(C(F)(F)F)c3)CC2)c1 | ≥ 114 | 
Cc1cc(C)nc(NC(=S)N2CCN(c3ncc(C(F)(F)F)cc3Cl)CC2)c1 | 0.86 | IC50 (Bacillus subtilis [4]): 36.2 µM; IC50 (HepG2): 30 µM; IC50 [5]: 18.6 µM
